Assay outcomes as filed in PubChem.
A selection: hits, their analogues and other compounds. The true share with any hit is near 1.5%.
HCV NS3 hel inh – blocks Hepatitis C virus NS3 helicase unwinding. 0.56% of 290,000 active. AID 1800. inhibition, % at 10.9 µM. NS3 helicase DNA unwinding, Cy5 molecular beacon fluorescence;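 active = inhibition above the mean of all tested compounds plus 3 SD, set per campaign, cut at about 35% in these data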
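Control set: DMSO versus 110 µM thioflavine S; Material: NS3 helicase fragment of HCV; Measured by: Cy5 fluorescence at 0 and 60 min, beacon hairpin quenching; Read-out basis: percent inhibition from t60/t0 fluorescence ratio; Times: reaction time 60 min, 25 °C; Repeats: single replicate; Compound dosing: single dose, 10.9 µM nominal final, DMSO 0.8% final.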
CASP6 VEID inh – inhibitors of human caspase-6. P55212. inhibition, % at 12.5 µM. AID 686996. purified caspase-6, Z-VEID-R110 cleavage fluorescence. 0.53% of 350,000 active;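 active = mean inhibition across replicates at least about 35%, with every replicate also reaching that limit, limit read from the data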
Target sequence (P55212 24-179 limits assumed): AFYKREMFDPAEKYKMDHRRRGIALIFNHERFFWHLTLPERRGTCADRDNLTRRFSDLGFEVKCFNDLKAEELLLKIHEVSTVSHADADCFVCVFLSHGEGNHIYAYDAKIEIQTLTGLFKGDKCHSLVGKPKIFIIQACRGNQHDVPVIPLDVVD
Target sequence (P55212 194-293 limits assumed): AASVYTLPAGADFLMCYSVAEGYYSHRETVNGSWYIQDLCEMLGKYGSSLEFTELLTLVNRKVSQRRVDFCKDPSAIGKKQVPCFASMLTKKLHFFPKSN
NSD2 HMT inh – NSD2 (human) methyltransferase inhibition; 0.54% of 310,000 active; inhibition, % at 12.5 µM; O96028; AID 743445; NSD2 peptide methylation, AlphaScreen, 120 min
DNMT1 inh – inhibitors of human DNMT1. P26358. DNMT1 molecular beacon, Hinp1I cleavage, fluorescence. inhibition (reported as % activation of signal), % at 10 µM. 0.83% of 360,000 active. AID 588458
NS3 hel confirm – confirmation of Hepatitis C virus NS3 helicase inhibitors; shares compounds with HCV NS3 hel inh; NS3 helicase DNA unwinding, Cy5 molecular beacon fluorescence; inhibition, % at 10.9 µM; 31% of 1,600 active; AID 1943;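 active = inhibition above the mean of all tested compounds plus 3 SD, cutoff set per campaign, cut at about 36% in these data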
DNA FID counter – intercalator displacement, NS3 helicase counter-screen. shares compounds with HCV NS3 hel inh. DNA fluorescent intercalator displacement, fluorescence. inhibition, % at 7.9 µM. 4% of 1,600 active; in the data active = inhibition above about 37%;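 also: higher means more displacement of ethidium bromide from the DNA hairpin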
Numbers stand for hits; n = inactive; x = not tested or not shown. Rule as the data show it, unless noted: active = inhibition above about 50%; inactive = the rest.

SMILES	HCV NS3 hel inh	CASP6 VEID inh	NSD2 HMT inh	DNMT1 inh	NS3 hel confirm	DNA FID counter
CN(C)C(=O)c1cccc(-c2ccc([C@H]3[C@@H](C#N)N(C(=O)C4CCCC4)[C@H]3CO)cc2)c1	x	n	x	x	x	x
CN1CCN(C(=O)C(=O)c2cn(CC(=O)N3CCOCC3)c3ccccc23)CC1	x	n	n	n	x	x
COc1ccc(-n2nc3ccc(N)cc3n2)cc1Cl	37	n	n	n	n	n
Cc1cc(C(=O)CSc2nnc(-c3ccco3)o2)c(C)n1CC1COc2ccccc2O1 (stereo not drawn)	42	x	n	n	n	n
CSc1ccc(C2Nc3cccc4cccc(c34)N2)cc1	n	n	n	n	x	x
COCC(=O)N1C[C@@H](C)[C@@H](OC)CN(C)C(=O)c2ccc(NC(=O)c3ccc(F)cc3)cc2OC[C@H]1C	x	n	x	x	x	x
CCn1cc(CNC(=O)c2ccc(Cl)c([N+](=O)[O-])c2)c(C)n1	36	n	n	n	n	n
Cc1cc(-c2csc(NC(=O)c3ccc(C#N)cc3)n2)c(C)n1Cc1ccco1	58.5	n	x	n	n	n
O=C(Nc1cc(-c2ccccc2)sc1C(=O)O)c1cccc(F)c1	39	n	n	n	46	n
Cc1ccc(C(=O)N/C(=C/c2ccco2)C(=O)N2CCC(C)CC2)cc1	47	n	n	n	n	n
COc1ccc(N2CCN(C(=O)CN(c3ccccc3)S(=O)(=O)c3ccc(OC)cc3)CC2)cc1	40	x	n	n	n	n
O=C(N[C@@H]1CC[C@H](CCNS(=O)(=O)c2ccc(F)cc2)O[C@@H]1CO)C1CCOCC1	x	n	x	x	x	x
Nc1c(C(=O)Nc2ccccc2)sc2nc(-c3ccco3)ccc12	83	x	n	n	n	n
CCN(CC)S(=O)(=O)c1ccc(Oc2ccccc2)c(N)c1	n	n	n	n	x	x
CC(/C=N/n1c(-c2ccco2)n[nH]c1=S)=C\c1ccco1	50.7	x	n	n	n	n
C[C@@H](CN=[N+]=[N-])CN1CC[C@H](O)CCC1=O	37	n	x	n	n	n
Cc1ccccc1S(=O)(=O)NCC[C@H]1CC[C@@H](NC(=O)C2CCC2)[C@H](CO)O1	x	n	x	x	x	x
Cc1noc(C)c1NC(=O)Nc1ccc2c(c1)C(=O)N([C@@H](C)CO)C[C@H](C)[C@H](CN(C)Cc1ccc(C(F)(F)F)cc1)O2	x	n	x	x	x	x
O=C(CCC1N=C2c3ccccc3N=C(SCC(=O)NCc3ccco3)N2C1=O)NCc1ccco1 (stereo not drawn)	n	n	n	n	x	x
CC(C)NC(=O)N(C)C[C@@H]1OCCCC[C@H](C)Oc2ccc(NC(=O)c3ccccc3)cc2C(=O)N([C@H](C)CO)C[C@H]1C	x	n	x	x	x	x
O=C(/C=C/c1ccc(-c2ccccc2[N+](=O)[O-])o1)c1ccc(Br)cc1	n	x	n	n	x	x
Cc1sc2c(c1C)C(O)=C(C(=O)Nc1ccccc1)S(=O)(=O)N2C	43.9	n	n	n	59.5	n
Cc1c(O)ccc(C(=O)CN2CCN(Cc3ccc4c(c3)OCO4)CC2)c1O	84	x	n	n	n	n
Cc1ccc(N2C(=O)[C@@H]3[C@H](C2=O)[C@H]2C=CC=NN2[C@@H]3C(=O)Nc2ccccc2)cc1	n	n	n	n	x	x
CC1=Nc2ccccc2/C1=C/c1c(N)n2c(S(=O)(=O)CC(C)C)nsc2nc1=O	36.1	n	n	n	54.3	n
SMILES	HCV NS3 hel inh	CASP6 VEID inh	NSD2 HMT inh	DNMT1 inh	NS3 hel confirm	DNA FID counter
Cc1ccc(S(=O)(=O)Nc2nc3ccccc3nc2NCc2ccco2)cc1	36	x	n	n	40	n
O=C(COC(=O)c1c2c(nc3ccccc13)CCCC2)c1cccs1	41	x	n	n	n	n
COc1cccc(-c2ccc3c(c2)O[C@H](CN(C)C)[C@H](C)CN([C@H](C)CO)S3(=O)=O)c1	x	n	x	x	x	x
Clc1ccc(C2Nc3cccc4cccc(c34)N2)cc1	69	n	n	n	n	n
N#Cc1c(N2CCCCC2)nc(N)c2c(N)nc3c(c12)CC(CCl)O3 (stereo not drawn)	58	n	n	n	n	n
O=C(C=Cc1ccco1)c1ccc([N+](=O)[O-])cc1	x	n	n	n	x	x
CCN(CC)S(=O)(=O)c1ccc(NC(=O)COC(=O)c2ccc(NC(=O)CC#N)cc2)cc1	41	n	n	n	n	n
CCc1nnc(NS(=O)(=O)c2ccc(NC(=S)NC(=O)c3ccccc3)cc2)s1	45.5	x	n	n	65.5	n
O=C(N[C@H]1CC[C@@H](CCNC(=O)c2cnccn2)O[C@H]1CO)c1ccc2c(c1)OCO2	x	n	x	x	x	x
Cc1ccc(Cn2c(C(CO)Nc3nc(-c4ccc(Cl)c([N+](=O)[O-])c4)cs3)nc3ccccc32)cc1 (stereo not drawn)	x	n	x	n	x	x
Cc1noc(C)c1S(=O)(=O)N(C)C[C@H]1Oc2ccc(NC(=O)Cn3cnnn3)cc2CC(=O)N([C@H](C)CO)C[C@H]1C	x	n	x	x	x	x
CCN1[C@@H]2c3ccc(-c4ccccc4OC)c(=O)n3C[C@@H]2[C@@H](CO)[C@@H]1C(=O)NCC1CC1	x	n	x	x	x	x
CC(C)c1ccc(OCC(=O)NC(Cc2c[nH]c3ccccc23)C(=O)O)cc1 (stereo not drawn)	48.0	n	n	n	62.0	n
N#Cc1c(N)n(CCOC(=O)c2cccc(Br)c2)c2nc3ccccc3nc12	n	x	n	n	x	x
C[C@H]1CN([C@@H](C)CO)C(=O)c2cccc(NS(=O)(=O)c3ccccc3)c2O[C@@H]1CN(C)CC1CCCCC1	x	n	x	x	x	x
CC1SC(C)C(=O)N(CC(=O)NC2CCCCC2)C1=O (stereo not drawn)	n	n	n	n	x	x
OCCOCCN1CCN(C2=Nc3ccccc3Sc3ccccc32)CC1	n	n	x	n	x	x
OC[C@H]1[C@@H](c2ccc(-c3ccccc3F)cc2)[C@@H]2CN(Cc3cccnc3)CCCCN12	x	n	x	x	x	x
Cc1cccc(C)c1NC(=O)c1ccc(-n2cnnn2)cc1	n	x	n	n	x	x
CCOC(=O)C1C(=O)NC(c2ccccc2)=NC1c1ccc(O)c(OC)c1 (stereo not drawn)	56	n	n	n	n	n
CCC(=O)N[C@@H]1CC[C@@H](CC(=O)NCc2cc(F)cc(F)c2)O[C@@H]1CO	x	n	x	x	x	x
Cc1ccc(-c2nc(CNC(=O)c3ccco3)cs2)cc1	40.7	n	n	n	n	n
O=C(O)CCn1c(SCCOc2ccccc2)nc2ccccc21	41	n	n	n	n	n
NC(=S)N/N=C/c1ccc2cccc(OCc3ccccc3)c2n1	39	n	n	n	n	n
C=C(C)C(=O)N1CC2(CC(c3cccc(NC(=O)/C=C\C=C/C)c3)=NO2)C[C@H]1C(N)=O (stereo partly drawn)	x	n	x	n	x	x
O=S(=O)(NC1CCCCC1)c1ccc(Cl)s1	51.7	n	n	n	n	n
O=C(Nc1ccccc1)[C@@H]1[C@@H]2C(=O)N(c3ccc(F)cc3)C(=O)[C@@H]2[C@H]2C=CC=NN21	60.6	n	n	n	n	n
